From ChEMBL document CHEMBL4387787, “Cucurbalsaminones A-C, Rearranged Triterpenoids with a 5/6/3/6/5-Fused Pentacyclic Carbon Skeleton from Momordica balsamina, as Multidrug Resistance Reversers” (J Nat Prod, 2019) come the findings set out here.

The nature of series [1]: Antiproliferative activity against mouse L5178Y cells by MTT assay. It counts as cell-based. The conditions noted are these: read-out: ID50 (the source's name). In outline: (§1)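 MTT assay on parental L5178 mouse T-lymphoma cells and a subline transfected with pHa MDR1/A retrovirus (human ABCB1) and selected with colchicine. Cells were exposed to increasing concentrations from 0.26 to 133 μM. Other handling followed earlier reports.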
In general terms: Tetrazolium assays rely on reduction of a dye to a coloured formazan, in cell work by metabolically active cells.

Series [2] can be described thus: Antiproliferative activity against mouse L5178Y cells transfected with ABCB1 by MTT assay. It counts as ADME, cell-based. The conditions noted are these: read-out: ID50 (the source's name). In outline: as §1
The target in series [3] is T1, ATP-dependent translocase ABCB1 (Homo sapiens, UniProt P08183). Put plainly: Modulation of ABCB1 (unknown origin) expressed in mouse L5178Y-MDR cells assessed as multidrug resistance reversing activity by measuring fluorescence activity ratio at 0.2 uM by rhodamine-123 accumulation based flow cytometry (reference value: 1.1 No unit). In kind it is cell-based. Background: A flow cytometer gives signals particle by particle.

The target of series [4] is T1, ATP-dependent translocase ABCB1. The series is described as follows: Modulation of ABCB1 (unknown origin) expressed in mouse L5178Y-MDR cells assessed as multidrug resistance reversing activity by measuring fluorescence activity ratio at 2 uM by rhodamine-123 accumulation based flow cytometry (reference value: 1.1 No unit). It counts as cell-based.
For series [5] the target is unchanged. Put plainly: Modulation of ABCB1 (unknown origin) expressed in mouse L5178Y-MDR cells assessed as multidrug resistance reversing activity by measuring fluorescence activity ratio at 20 uM by rhodamine-123 accumulation based flow cytometry (reference value: 1.1 No unit). It counts as cell-based.

T1 sequence (P08183 whole entry): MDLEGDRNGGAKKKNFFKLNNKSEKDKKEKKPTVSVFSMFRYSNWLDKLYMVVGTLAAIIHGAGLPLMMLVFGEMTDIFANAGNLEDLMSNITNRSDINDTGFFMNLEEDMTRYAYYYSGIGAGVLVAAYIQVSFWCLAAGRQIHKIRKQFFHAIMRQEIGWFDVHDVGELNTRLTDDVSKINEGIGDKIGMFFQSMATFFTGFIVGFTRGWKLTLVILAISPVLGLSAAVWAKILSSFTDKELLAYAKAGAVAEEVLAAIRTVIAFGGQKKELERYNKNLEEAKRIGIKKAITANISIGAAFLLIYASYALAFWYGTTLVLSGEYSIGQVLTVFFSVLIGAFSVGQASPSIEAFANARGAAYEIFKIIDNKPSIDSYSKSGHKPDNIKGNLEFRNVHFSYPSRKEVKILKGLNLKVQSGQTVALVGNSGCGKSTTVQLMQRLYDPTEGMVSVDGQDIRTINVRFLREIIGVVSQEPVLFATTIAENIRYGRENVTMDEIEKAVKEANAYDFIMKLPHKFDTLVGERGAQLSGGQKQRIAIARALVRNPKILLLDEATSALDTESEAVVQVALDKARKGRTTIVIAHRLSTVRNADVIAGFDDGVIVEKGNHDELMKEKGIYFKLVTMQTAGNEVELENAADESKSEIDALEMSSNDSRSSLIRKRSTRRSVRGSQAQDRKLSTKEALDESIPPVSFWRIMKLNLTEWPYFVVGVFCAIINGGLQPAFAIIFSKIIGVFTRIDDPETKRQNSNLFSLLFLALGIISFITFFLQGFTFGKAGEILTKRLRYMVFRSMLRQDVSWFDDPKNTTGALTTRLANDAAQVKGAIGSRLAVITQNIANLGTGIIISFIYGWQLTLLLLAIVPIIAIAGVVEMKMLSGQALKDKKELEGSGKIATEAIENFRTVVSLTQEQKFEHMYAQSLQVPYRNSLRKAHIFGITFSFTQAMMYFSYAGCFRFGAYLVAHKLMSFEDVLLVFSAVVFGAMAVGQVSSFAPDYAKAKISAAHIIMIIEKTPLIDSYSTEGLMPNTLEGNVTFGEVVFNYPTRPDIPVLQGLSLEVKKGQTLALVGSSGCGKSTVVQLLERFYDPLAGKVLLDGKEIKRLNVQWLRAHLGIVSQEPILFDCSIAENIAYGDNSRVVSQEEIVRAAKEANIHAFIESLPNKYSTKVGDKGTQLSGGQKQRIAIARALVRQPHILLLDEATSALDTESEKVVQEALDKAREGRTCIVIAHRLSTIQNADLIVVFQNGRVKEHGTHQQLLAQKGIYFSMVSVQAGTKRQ

On to `C=C(C)/C=C/C[C@@H](C)[C@H]1CC[C@@]2(C)[C@@H]3C(=O)[C@@H]4C(C)(C)[C@@]45C(=O)CC[C@H]5[C@]3(C)CC[C@]12C`, for which the GI50 in series [1] is 20.7 µM; in series [2], 37.6 µM. Further, the Ratio came to 3.1 in series [3], 62.2 in series [4] and 117.7 in series [5].
The matching figures for `CC(C)=CC(=O)C[C@@H](C)[C@H]1CC[C@@]2(C)[C@@H]3C(=O)[C@@H]4C(C)(C)[C@@]45C(=O)CC[C@H]5[C@]3(C)CC[C@]12C`: above 100 µM, above 100 µM, 5.9, 76.7 and 105.5.
In the case of `CC(=O)C[C@@H](C)[C@H]1CC[C@@]2(C)[C@@H]3C(=O)[C@@H]4C(C)(C)[C@@]45C(=O)CC[C@H]5[C@]3(C)CC[C@]12C`, the values for the GI50 in series [1] and in series [2] were 72.2 µM and 68.3 µM, respectively. The Ratio turned out to be 1.4 in series [3], 14.2 in series [4] and 87.5 in series [5].
